Measurements published in ChEMBL document CHEMBL1155362, “Synthesis, characterization and derivatization of some novel types of mono- and bis-imidazolidineiminothiones and imidazolidineiminodithiones with antitumor, antiviral, antibacterial and antifungal activities--part I” (Eur J Med Chem, 2009).
Converted amounts (≈) assume the structure as drawn.

Columns and labels:
Bacillus subtilis [1] = assay: Antibacterial activity against Bacillus subtilis NCIB 3610 at 5 mg/ml by agar disk diffusion assay; format: functional; settings: Bacillus subtilis, NCIB 3610; read-out: DIZ
Bacillus subtilis [2] = assay: Antimicrobial activity against Bacillus subtilis NCTC 1040 by macrotube dilution assay; format: functional
Candida albicans [3] = assay: Antifungal activity against Candida albicans IMRU 3669 at 2.5 mg/ml by agar disk diffusion assay; format: functional; settings: read-out: DIZ
Method in brief: (§1)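 Fungi maintained on Czapek's Dox agar; agar well diffusion with 1 cm wells and […] of each concentration (1, 2.5, 5 mg/mL) in DMF; inhibition zone diameter measured.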

Salmonella typhi [4] = assay: Antimicrobial activity against Salmonella typhi NCIMB 9331 by macrotube dilution assay; format: functional, Salmonella enterica subsp. enterica serovar Typhi; settings: Salmonella enterica
Candida albicans [5] = assay: Antifungal activity against Candida albicans IMRU 3669 at 1 mg/ml by agar disk diffusion assay; format: functional; settings: read-out: DIZ; method in brief: as §1
Aspergillus niger [6] = assay: Antifungal activity against Aspergillus niger Ferm-BAM C-21 at 1 mg/ml by agar disk diffusion assay; format: functional; settings: read-out: DIZ; method in brief: as §1
Aspergillus niger [7] = assay: Antifungal activity against Aspergillus niger Ferm-BAM C-21 at 5 mg/ml by agar disk diffusion assay; format: functional; settings: read-out: DIZ; method in brief: as §1
Candida albicans [8] = assay: Antifungal activity against Candida albicans IMRU 3669 by macrotube dilution assay; format: functional
Method in brief: (§2)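 Macrotube twofold dilution per NCCLS/CLSI guidelines for fungi; 2 mg compound in 2.0 mL DMF, serially diluted across 14 tubes of Czapek's Dox medium, with a control tube; inoculum added to halve the concentration; 30 °C for 72 h; MIC is the lowest concentration without visible growth.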

Klebsiella pneumoniae = assay: Antimicrobial activity against Klebsiella pneumoniae NCIMB 9111 by macrotube dilution assay; format: functional
Pseudomonas aeruginosa [9] = assay: Antibacterial activity against Pseudomonas aeruginosa NCIB 9016 at 2.5 mg/ml by agar disk diffusion assay; format: functional; settings: Pseudomonas aeruginosa, NCIB 9016; read-out: DIZ
Bacillus subtilis [10] = assay: Antibacterial activity against Bacillus subtilis NCIB 3610 at 1 mg/ml by agar disk diffusion assay; format: functional; settings: Bacillus subtilis, NCIB 3610; read-out: DIZ
Candida albicans [11] = assay: Antifungal activity against Candida albicans IMRU 3669 at 5 mg/ml by agar disk diffusion assay; format: functional; settings: Candida albicans, IMRU 3669; read-out: DIZ; method in brief: as §1
Pseudomonas aeruginosa [12] = assay: Antibacterial activity against Pseudomonas aeruginosa NCIB 9016 at 5 mg/ml by agar disk diffusion assay; format: functional; settings: Pseudomonas aeruginosa, NCIB 9016; read-out: DIZ
Bacillus subtilis [13] = assay: Antibacterial activity against Bacillus subtilis NCIB 3610 at 2.5 mg/ml by agar disk diffusion assay; format: functional; settings: Bacillus subtilis, NCIB 3610; read-out: DIZ
Aspergillus niger [14] = assay: Antifungal activity against Aspergillus niger Ferm-BAM C-21 by macrotube dilution assay; format: functional; method in brief: as §2
Pseudomonas aeruginosa [15] = assay: Antibacterial activity against Pseudomonas aeruginosa NCIB 9016 at 1 mg/ml by agar disk diffusion assay; format: functional; settings: Pseudomonas aeruginosa, NCIB 9016; read-out: DIZ
Aspergillus niger [16] = assay: Antifungal activity against Aspergillus niger Ferm-BAM C-21 at 2.5 mg/ml by agar disk diffusion assay; format: functional; settings: read-out: DIZ; method in brief: as §1
Staphylococcus aureus [17] = assay: Antimicrobial activity against Staphylococcus aureus NCTC 7447 by macrotube dilution assay; format: functional
[18] = Antitumor activity against mouse EAC cells assessed as inhibition of cell viability at 100 ug/ml after 2 hrs by trypan blue exclusion assay; format: functional; settings: Ehrlich
Method in brief: (§3)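 EAC cells aspirated from ascitic fluid of inoculated mice and diluted in saline; 0.1 mL cell suspension, 0.8 mL RPMI 1640 and 0.1 mL compound (25, 50 or 100) incubated 2 h at 37 °C; non-viable cells counted by trypan blue exclusion; % non-viable = dead/total × 100.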

HeLa = assay: Cytotoxicity against human HeLa cells assessed as surviving fraction after 48 hrs by SRB assay; format: functional, cell-based
Method in brief: (§4)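 Cells seeded at 10⁴ cells/well and left 24 h to attach, then exposed to […] in triplicate wells per dose. Incubation 48 h, 37 °C, 5% CO₂. Cells fixed and stained with sulforhodamine B, excess dye removed with acetic acid, bound dye taken up in Tris EDTA and read on an ELISA reader. Surviving fraction plotted against concentration.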

[19] = Antitumor activity against mouse EAC cells assessed as inhibition of cell viability at 50 ug/ml after 2 hrs by trypan blue exclusion assay; format: functional; settings: Ehrlich; method in brief: as §3
[20] = Antitumor activity against mouse EAC cells assessed as inhibition of cell viability at 25 ug/ml after 2 hrs by trypan blue exclusion assay; format: functional; settings: Ehrlich; method in brief: as §3
MCF7 = assay: Cytotoxicity against human MCF7 cells assessed as surviving fraction after 48 hrs by SRB assay; format: functional, cell-based; method in brief: as §4
HepG2 = assay: Cytotoxicity against human HepG2 cells assessed as surviving fraction after 48 hrs by SRB assay; format: functional, cell-based; method in brief: as §4
U-251 = assay: Cytotoxicity against human U251 cells assessed as surviving fraction after 48 hrs by SRB assay; format: functional, cell-based; method in brief: as §4
HCT-116 = assay: Cytotoxicity against human HCT116 cells assessed as surviving fraction after 48 hrs by SRB assay; format: functional, cell-based; method in brief: as §4
Escherichia coli = assay: Antibacterial activity against Escherichia coli NCTC 10416 at 5 mg/ml by agar disk diffusion assay; format: functional; settings: read-out: DIZ
Salmonella typhi [21] = assay: Antibacterial activity against Salmonella typhi NCIMB 9331 at 5 mg/ml by agar disk diffusion assay; format: functional, Salmonella enterica subsp. enterica serovar Typhi; settings: Salmonella enterica, read-out: DIZ
Bacillus subtilis [22] = assay: Antibacterial activity against Bacillus subtilis NCTC 1040 at 5 mg/ml by agar disk diffusion assay; format: functional; settings: read-out: DIZ
Staphylococcus aureus [23] = assay: Antibacterial activity against Staphylococcus aureus NCTC 7447 at 5 mg/ml by agar disk diffusion assay; format: functional; settings: read-out: DIZ
[24] = Homo sapiens, MCF7, 48 h, read-out: IC50
[25] = Homo sapiens, HeLa, 48 h, read-out: IC50
[26] = Homo sapiens, HepG2, 48 h, read-out: IC50

Row | SMILES | zone of inhibition at 5000 µg/mL (Bacillus subtilis [1]) | zone of inhibition at 2500 µg/mL (Candida albicans [3]) | zone of inhibition at 1000 µg/mL (Candida albicans [5]) | zone of inhibition at 5000 µg/mL (Aspergillus niger [7]) | zone of inhibition at 2500 µg/mL (Pseudomonas aeruginosa [9]) | zone of inhibition at 1000 µg/mL (Bacillus subtilis [10]) | zone of inhibition at 5000 µg/mL (Candida albicans [11]) | zone of inhibition at 5000 µg/mL (Pseudomonas aeruginosa [12]) | zone of inhibition at 2500 µg/mL (Bacillus subtilis [13]) | zone of inhibition at 1000 µg/mL (Pseudomonas aeruginosa [15]) | inhibition at 100 µg/mL [18] | inhibition at 50 µg/mL [19] | inhibition at 25 µg/mL [20] | IC50 (HeLa; [25]) | IC50 (HepG2; [26]) | also measured
1 | N=C1C(=S)N(c2ccc(I)cc2)C(=S)N1c1ccc(I)cc1 | 24 mm | 20 mm | 19 mm | 17 mm | 17 mm | 19 mm | 21 mm | 20 mm | 21 mm | 15 mm |  |  |  |  |  | MIC (Bacillus subtilis [2]): 3.9 µg/mL (≈ 7.1 µM); MIC (Salmonella typhi [4]): 1.95 µg/mL (≈ 3.55 µM); zone of inhibition at 1000 µg/mL (Aspergillus niger [6]): 12 mm; MIC (Candida albicans [8]): 1.95 µg/mL (≈ 3.55 µM); MIC (Klebsiella pneumoniae): 7.8 µg/mL (≈ 14.2 µM); MIC (Aspergillus niger [14]): 0.49 µg/mL (≈ 0.892 µM); zone of inhibition at 2500 µg/mL (Aspergillus niger [16]): 15 mm; MIC (Staphylococcus aureus [17]): 15.6 µg/mL (≈ 28.4 µM)
2 | O=C1N(c2ccc(Cl)cc2)CC(=S)N1c1ccc(Cl)cc1 |  |  |  |  |  |  |  |  |  |  | 100% | 100% | 90% |  |  | IC50 (HeLa; hela): Not Active; IC50 (MCF7; [24]): 9.36 µg/mL (≈ 27.8 µM); IC50 (HepG2; hepg2): Not Active
3 | N=C1C(=S)N(c2ccc(Cl)c(Cl)c2)C(=O)N1c1ccc(Oc2ccc(N3C(=N)C(=S)N(c4ccc(Cl)c(Cl)c4)C3=O)cc2)cc1 | 20 mm | 17 mm |  |  | 18 mm | 15 mm | 18 mm | 20 mm | 19 mm | 15 mm |  |  |  |  |  | 
4 | Cc1ccc(-n2c(=O)n(-c3ccc(Cl)cc3)c3nc4cc(C)ccc4nc32)cc1 |  |  |  |  |  |  |  |  |  |  | 90% | 60% | 35% | 8.32 µg/mL (≈ 20.8 µM) | 4.43 µg/mL (≈ 11.1 µM) | IC50 (U-251; u-251): Not Active; IC50 (MCF7; mcf7): Not Active; IC50 (HCT-116; hct-116): Not Active
5 | CC1OC(=N)C(=S)N1c1ccc(Cl)c(Cl)c1 (stereo unspecified) | 33 mm | 33 mm | 21 mm | 20 mm | 29 mm | 20 mm | 39 mm | 41 mm | 27 mm | 15 mm |  |  |  |  |  | zone of inhibition at 2500 µg/mL (Aspergillus niger [16]): 11 mm
6 | O=c1n(-c2ccc(Cl)cc2)c2nc3ccccc3nc2n1-c1ccc(Cl)c(Cl)c1 |  |  |  |  |  |  |  |  |  |  | 95% | 70% | 30% | 7.38 µg/mL (≈ 16.7 µM) | 7.11 µg/mL (≈ 16.1 µM) | IC50 (U-251; u-251): Not Active; IC50 (MCF7; mcf7): Not Active; IC50 (HCT-116; hct-116): Not Active
7 | CCOc1ccc(N2C(=O)N(c3c(CC)cc(Cc4cc(CC)c(N5C(=N)C(=S)N(c6ccc(OCC)cc6)C5=O)c(CC)c4)cc3CC)C(=N)C2=S)cc1 | 15 mm | 14 mm | 12 mm | 13 mm | 13 mm | 13 mm | 15 mm | 15 mm | 14 mm |  | 90% | 80% | 60% | 2.42 µg/mL (≈ 3.12 µM) | 5.44 µg/mL (≈ 7.02 µM) | IC50 (U-251; Homo sapiens, U-251, 48 h, read-out: IC50): 1.01 µg/mL (≈ 1.3 µM); IC50 (MCF7; [24]): 2.15 µg/mL (≈ 2.77 µM); IC50 (HCT-116; Homo sapiens, HCT-116, 48 h, read-out: IC50): 4.36 µg/mL (≈ 5.63 µM)
8 | N=C1C(=S)N(c2ccc(Br)cc2)C(=O)N1c1cc(Cl)c(Cl)cc1Cl |  |  |  |  |  |  | 14 mm |  |  |  |  |  |  |  |  | zone of inhibition at 5000 µg/mL (Escherichia coli): 16 mm; zone of inhibition at 5000 µg/mL (Salmonella typhi [21]): 18 mm; zone of inhibition at 5000 µg/mL (Bacillus subtilis [22]): 16 mm; zone of inhibition at 5000 µg/mL (Staphylococcus aureus [23]): 16.5 mm
